Assay results collected from several papers.
Each line is one published result; the experiments were not run side by side.
Target: Serine/threonine-protein kinase 26 (STK26, Homo sapiens, UniProt Q9P289)

N#CC1(c2ccccn2)CCN(Cc2cc(C(=O)O)c(=O)n3ccccc23)CC1 — remaining binding (cell-free assay; competition with immobilised ligand; 1 µM): 100%
CC(C)(C)c1cc(C=C(C#N)C#N)cc(Br)c1O — remaining activity (enzyme activity; inhibitor; 0.5 µM): 95.2%
Cc1nn(C)cc1-c1nc2c(N3CCN(Cc4ccc(Cl)cc4)CC3)c(Cl)cnc2[nH]1 — remaining binding (binding; competition with immobilised ligand; 1 µM): 100%
Cn1cncc1[C@@](O)(COc1ccc(C#N)cc1-c1ccc(OC(F)(F)F)cc1)c1ccc(C#N)cc1 — remaining binding (cell-free assay; competition with immobilised ligand; 1 µM): 99%
COc1ncccc1-c1cnn2ccc(N3CCN(C(=O)OC(C)C)CC3)nc12 — remaining binding (binding; competition with immobilised ligand; 1 µM): 92%
Nc1ncc(-c2nc(N3CCOCC3)nc(N3CCOCC3)n2)c(C(F)F)n1 — remaining binding (binding; competition with immobilised ligand; 10 µM): 91%
O=c1[nH]c2ccccc2n1C1CCN(Cc2ccc(-c3[nH]c4cc5ncnc5cc4nc3-c3ccccc3)cc2)CC1 — remaining signal (cell-free assay; 0.5 µM): 102%
CCN1CCN(Cc2ccc(NC(=O)c3ccc(C)c(/C=C/c4cnc5[nH]ccc5c4OC)c3)cc2C(F)(F)F)CC1 — inhibition (target engagement in cells; inhibitor; chemoproteomics; A-375; 50 nM): -14.9%
Cn1cc(-c2cc(F)cc(N3CCn4c(cc5c4CCCC5)C3=O)c2CO)cc(Nc2ccc(N3CCN(C4COC4)CC3)cn2)c1=O — inhibition (enzyme activity; inhibitor; 0.1 µM): 14%
